Data published in paper PMC6980386 (Traffic (Copenhagen, Denmark), 2019).

Assays:
FL huCD4 L19A = FL huCD4 L19A (Homo sapiens, UniProt P01730, L19A); experiment: CADA down-modulation of cellular huCD4; type: cell-based
Summary of the method: (§1)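 HEK293T cells, seeded overnight in DMEM with 10% serum, 1 mM sodium pyruvate and 0.075% NaHCO₃, were lipofected with full-length human CD4 (WT or mutant). Test compound in DMSO was added 6 h post-transfection as 1:5 serial dilutions (50–0.016 μM) for 48 h. Surface CD4 was stained with FITC/APC anti-CD4 (SK3) and read by flow cytometry. IC50 is 50% of the untreated signal, from four-parameter fits of ≥3 replicate experiments. FC is mutant/WT mean IC50.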

huCD4_1–32-YFP L12A = huCD4_1–32-YFP L12A (Homo sapiens, UniProt P01730, L12A); experiment: CADA inhibition of huCD4_1–32-YFP secretion; type: cell-based
Summary of the method: (§2)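 HEK293T cells were grown in DMEM with 10% FBS and 10 mM HEPES, seeded and left to adhere overnight, then transiently transfected with plasmid by Lipofectamine. Test compound was added 6 h after transfection as a 1:5 serial dilution (50 to 0.016 μM) for 48 h. Secreted YFP in the supernatant was captured on GFP-Trap magnetic beads for 1 h, washed with PBS and measured by flow cytometry. IC50 is the concentration that halves the signal relative to the untreated control, taken from a four-parameter fit of at least three replicate experiments. FC is the mutant mean IC50 divided by the WT mean IC50.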

huCD4_1–32-YFP K26A = huCD4_1–32-YFP K26A (Homo sapiens, UniProt P01730, K26A); experiment: CADA inhibition of huCD4_1–32-YFP secretion; type: cell-based
Summary of the method: as §2

FL huCD4 R8K = FL huCD4 R8K (Homo sapiens, UniProt P01730, R8K); experiment: CADA down-modulation of cellular huCD4; type: cell-based; settings: HEK293T, 48h
Summary of the method: as §1

[1] = biological target: truncated huCD4 D1D2 K27A (Homo sapiens, UniProt P01730, K27A); experiment: Cell-free in vitro translation and translocation; type: biochemical; settings: 15 μM CADA
Summary of the method: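 Proteinase K protection 30 min on ice, quenched with PMSF. Pellets washed in low-salt buffer (HEPES pH 7.6), then SDS-PAGE and phosphor imaging. Translocation normalised to untreated WT. Two to five independent experiments; Welch's t test.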

[2] = + less, − more sensitive to CADA
[3] = read-out: Secreted YFP IC50 (μM) Mean, HEK293T, CADA 48h

C=C1CN(S(=O)(=O)c2ccc(C)cc2)CCCN(Cc2ccccc2)CCCN(S(=O)(=O)c2ccc(C)cc2)C1 [CADA, Cyclotriazadisulfonamide]
Cellular huCD4 FC (fold change of mean IC50 relative to WT) (FL huCD4 L19A; [2]): +1.9
IC50 (FL huCD4 L19A; read-out: Cellular huCD4 IC50 (μM) Mean, HEK293T, CADA 48h): 1.04 µM
enhanced CADA sensitivity relative to WT (huCD4_1–32-YFP L12A): 5 fold
Secreted YFP FC (fold change of mean IC50 relative to WT) (huCD4_1–32-YFP L12A; [2]): −5.3
IC50 (huCD4_1–32-YFP L12A; [3]): 0.24 µM
Secreted YFP FC (fold change of mean IC50 relative to WT) (huCD4_1–32-YFP K26A; [2]): >+39
IC50 (huCD4_1–32-YFP K26A; [3]): > 50 µM
sensitivity to CADA (FL huCD4 R8K): restored full sensitivity to CADA
sensitivity of translocation towards CADA compared to WT [1]: significantly reduced sensitivity to CADA
